Reference: ChEMBL document CHEMBL1154198, “Chemical genetics of Plasmodium falciparum” (Nature, 2010)

Experiments:
[1] = tested on: Plasmodium falciparum; experiment: ST_JUDE: Cytotoxicity against Plasmodium falciparum D10 transfected with yeast DHOD; type: functional, organism-based
[2] = tested on: Plasmodium falciparum; experiment: ST_JUDE: Cytotoxicity against Plasmodium falciparum K1; type: functional, organism-based
Outline: (§1)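 Asexual P. falciparum grown in human erythrocytes, exposed to compounds for 72 h, and growth read as the DNA quantity in treated versus control cultures. Dose-response run at 12 concentrations from 10 μM to 5 nM.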

[3] = ST_JUDE: Cytotoxicity using luciferase to measure ATP as an indicator of the viability of human Burkitt''s lymphoma lymphoblast cells (Raji); type: toxicity, cell-based
[4] = tested on: Plasmodium falciparum; experiment: ST_JUDE: Cytotoxicity against Plasmodium falciparum W2; type: functional, organism-based
[5] = ST_JUDE: Cytotoxicity using luciferase to measure ATP as an indicator of the viability of human epithelial hepatocellular carcinoma cells (HepG2); type: toxicity, cell-based
[6] = tested on: Plasmodium falciparum; experiment: ST_JUDE: Cytotoxicity against Plasmodium falciparum Dd2; type: functional, organism-based
[7] = tested on: Plasmodium falciparum; experiment: ST_JUDE: Cytotoxicity against Plasmodium falciparum 3D7; type: functional, organism-based; outline: as §1
[8] = ST_JUDE: Cytotoxicity using luciferase to measure ATP as an indicator of the viability of human epithelial embryonic kidney cells (HEK293); type: toxicity, cell-based
[9] = tested on: Trypanosoma brucei; experiment: ST_JUDE: Cytotoxicity using luciferase to measure ATP as an indicator of the viability of Trypanosoma brucei; type: functional, organism-based
[10] = ST_JUDE: Cytotoxicity using luciferase to measure ATP as an indicator of the viability of human foreskin fibroblast cells (BJ); type: toxicity, cell-based
[11] = tested on: Plasmodium falciparum; experiment: ST_JUDE: Cytotoxicity against Plasmodium falciparum V1/S; type: functional, organism-based
[12] = tested on: Leishmania major; experiment: ST_JUDE: Cytotoxicity using Alamar Blue to measure viability of Leishmania major; type: functional, organism-based
Outline: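 L. major promastigotes; drug susceptibility read with Alamar Blue.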

[13] = tested on: Plasmodium falciparum; experiment: ST_JUDE: Cytotoxicity against Plasmodium falciparum SB-A6; type: functional, organism-based
[14] = tested on: Plasmodium falciparum; experiment: ST_JUDE: Plasmodium falciparum 3D7 EC50 (uM) as measured by SYBR green dye; type: functional, organism-based
[15] = tested on: Toxoplasma gondii; experiment: ST_JUDE: Growth inhibition of to Toxoplasma gondii, in human U-2OS cells, as measured by luciferase.; type: functional, organism-based; details: RH, U2OS
Outline: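 T. gondii parasites engineered to express luciferase; drug sensitivity read by luminescence.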

[16] = tested on: Plasmodium falciparum; experiment: ST_JUDE: Plasmodium falciparum K1 EC50 (uM) as measured by SYBR green dye; type: functional, organism-based

Row | SMILES | EC50 [1] [µM] | EC50 [2] [µM] | EC50 [3] [µM] | EC50 [4] [µM] | EC50 [5] [µM] | EC50 [6] [µM] | EC50 [7] [µM] | EC50 [8] [µM] | EC50 [9] [µM] | EC50 [10] [µM] | EC50 [11] [µM] | EC50 [12] [µM] | EC50 [13] [µM] | EC50 [14] [µM] | EC50 [15] [µM] | EC50 [16] [µM]
1 | CCCCCOc1ccc(N(C(C)=O)C2=C(N3CCCCC3)C(=O)c3ccccc3C2=O)cc1 | 0.0615 | 0.129 | 4.1 | 0.386 | 9.76 | 0.754 | 0.193 | > 29.3 | 4.14 | > 29.3 | 0.114 | > 12.6 | 0.11 | 0.728 | > 16.1 | 0.371
2 | Fc1ccc(Nc2nc(NCc3ccccc3)c3ccccc3n2)cc1 | 0.868 | 0.962 | 13.7 | 3.54 | 6.78 | 0.644 | 0.626 | 16.8 | 7.89 | 15.2 | 2.58 | 0.0024 | 0.321 | 0.901 | > 22.3 | 0.781
3 | CCOc1cc(C2CC(=O)NC3=C2C(=O)CC(c2cc(OC)ccc2OC)C3)ccc1O (stereo not drawn) | 1.14 | 1.09 | > 40.9 | 1.98 | > 40.9 | 1.38 | 1.05 | > 40.9 | > 39.2 | > 40.9 | 1.66 | > 17.5 | 1.13 | 1.07 | > 22.4 | 1.28
4 | O=[N+]([O-])c1cc(CN2CCN(c3cccc(C(F)(F)F)c3)CC2)c2cccnc2c1O | 1.08 | > 8.18 | > 31.9 | > 8.18 | > 31.9 | 0.791 | 0.676 | > 31.9 | 1.35 | > 31.9 | > 8.18 | > 13.6 | 0.642 | 1.28 | > 17.5 | 1.19
5 | CCOc1cc2c(cc1OCC)C(c1cc(C)c(O)c(C)c1)NCC2 (stereo not drawn) | 2.77 | 0.439 | > 52 | 0.451 | > 52 | 0.42 | 1.3 | > 52 | 14.8 | > 52 | 0.868 | > 22.2 | 3 | 1.83 | > 28.5 | 0.587
6 | CCN(CC)CCCOC(=O)c1c(C)oc2cc3c(C(=O)OCCCN(CC)CC)c(C)oc3cc12 | 1.73 | 2.89 | 23.7 | 0.789 | 4.71 | 0.273 | 2.14 | 29.2 | 5.22 | > 38.9 | > 9.98 | > 16.6 | 0.537 | 0.538 | 10.9 | 1.27
7 | CCOc1cc2c(cc1OCC)C(c1cc(Cl)ccc1O)NCC2 (stereo not drawn) | 3.57 | 0.722 | > 46.9 | 0.732 | 21 | 2.01 | 1.82 | > 46.9 | 9.49 | > 46.9 | 1.32 | > 20.1 | 3.5 | 0.898 | > 25.7 | 0.243
8 | CSc1ccc2ccccc2[n+]1C | 1.11 | 0.588 | > 37.1 | 3.21 | > 37.1 | 1.53 | 0.59 | > 37.1 | > 35.6 | > 37.1 | 1.83 | > 15.9 | 1.2 | 1.59 | > 20.3 | 0.893
9 | Cc1ccc(C2CC(C(F)(F)F)n3nc(C(=O)N4CCN(C(c5ccccc5)c5ccccc5)CC4)cc3N2)cc1 (stereo not drawn) | > 11 | > 11 | > 42.7 | > 11 | > 42.7 | 1.37 | 1.12 | > 42.7 | 5.41 | > 42.7 | > 11 | > 18.3 | 0.448 | 0.668 | > 23.4 | 10.4
10 | CC(CNC(=O)c1cn(C2CCCCC2)cc(C(=O)NC(C)(C)C)c1=O)c1ccccc1 (stereo not drawn) | 0.15 | 0.705 | > 52.8 | > 13.6 | > 52.8 | 2.18 | 0.321 | > 52.8 | > 50.7 | > 52.8 | > 13.6 | > 22.6 | 0.109 | 0.0937 | > 28.9 | 8.05
11 | CCO/C(O)=C1\C(C)=NC2=C(C(=O)CC(c3ccc(OC)c(OC)c3)C2)C1c1ccccc1C (stereo not drawn) | 0.0877 | 0.12 | > 42.7 | 0.0549 | > 42.7 | 0.0965 | 0.0971 | > 42.7 | > 40.9 | > 42.7 | 0.104 | > 18.3 | 0.0875 | 0.102 | > 23.4 | 0.135
12 | CN1/C(=C/c2cccc[n+]2C)Sc2ccccc21 | 0.879 | 0.605 | 4.05 | 0.495 | > 28.3 | 0.771 | 0.567 | > 28.3 | 3.95 | > 28.3 | 0.503 | 0.108 | 0.681 | 0.54 | > 15.5 | 0.389
13 | CCn1nc(-c2ccc(C(F)(F)F)cc2)nc2c(=O)n(C)c(=O)nc1-2 | 0.613 | 0.246 | > 50.1 | 0.0904 | 2.87 | 4.55 | 0.403 | > 50.1 | > 48 | > 50.1 | 0.225 | > 21.4 | 1.3 | 0.779 | > 27.4 | 1.37
